Series [1] relates to Mus musculus. Kind of series: Decrease in insulin level in human ApoB100/CETP transgenic mouse at 6 mg/kg, po after 6 weeks by ELISA relative to control. The format is functional. More on the design: scale not given: the % may be the effect or the level left.
Series [2] is described as follows: Clearance in Sprague-Dawley rat at 1.09 mg/kg, iv. In kind it is ADME, organism-based. Set-up: dose 1.09 mg/kg, route intravenous. The conditions noted are these: in vivo. In short, it runs like this:
(§1)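 Male SD rats dosed once i.v. or p.o. (n = 8 per route), vehicle 5% ethanol, 10% HPCD, phosphate buffer pH 7.5-8.0. One animal sacrificed at each of 5, 15, 30, 60, 90, 120, 240 and 360 min; EDTA plasma analysed by high turbulence LC-MS/MS. Each data point represents one animal.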

Series [3] concerns the target T1, Peroxisome proliferator-activated receptor delta (Mus musculus) (UniProt P35396).
T1 sequence (whole entry): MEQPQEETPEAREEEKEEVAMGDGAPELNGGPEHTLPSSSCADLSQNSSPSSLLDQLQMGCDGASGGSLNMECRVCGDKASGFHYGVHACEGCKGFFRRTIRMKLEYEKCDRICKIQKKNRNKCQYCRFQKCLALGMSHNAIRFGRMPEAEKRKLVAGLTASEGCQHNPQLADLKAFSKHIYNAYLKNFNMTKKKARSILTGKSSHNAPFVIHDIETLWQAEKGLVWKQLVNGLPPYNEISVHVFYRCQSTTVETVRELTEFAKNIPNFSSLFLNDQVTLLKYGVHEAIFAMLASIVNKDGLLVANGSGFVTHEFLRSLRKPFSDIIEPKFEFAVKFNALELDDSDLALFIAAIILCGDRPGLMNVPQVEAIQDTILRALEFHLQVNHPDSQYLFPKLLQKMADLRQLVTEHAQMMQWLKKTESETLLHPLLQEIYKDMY
The series can be described thus: Agonist activity at mouse PPAR delta expressed in HEK293 cells by PPAR-GAL4 transactivation assay. In kind it is functional, cell-based.

Series [4] deals with L6. Kind of series: Effect on increase in fatty acid oxidation in rat L6 cells relative to basal. The format is functional. The method, boiled down: (§2)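 Rat L6 myoblasts differentiated 5 days in 2% serum, then treated 42 h with compound (refreshed at 24 h), followed by 6 h with 0.4 mM palmitate containing [9,10-3H]-palmitic acid on 2% fatty-acid-free BSA. Stopped with 10% TCA; released 3H-H2O collected by overnight equilibration at 50 °C and counted.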

Series [5] is described as follows: Oral bioavailability in Sprague-Dawley rat at 2.13 mg/kg. The format is ADME, organism-based. To be noted: in vivo. The method, boiled down:
(§3)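 Male SD rats received a single p.o. or i.v. dose (n = 8 per route) in 5% ethanol, 10% HPCD and phosphate buffer, pH 7.5-8.0. At 5, 15, 30, 60, 90, 120, 240 and 360 min one rat was sacrificed per time point. EDTA plasma was assayed by high turbulence LC-MS/MS. Cmax and bioavailability were taken from oral dosing; volume of distribution is at steady state.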

Series [6] relates to Mus musculus. The series can be described thus: Decrease in total ketone bodies level in human ApoB100/CETP transgenic mouse at 6 mg/kg, po after 6 weeks relative to control. The format is functional. More on the design: scale not given: the % may be the effect or the level left.
For series [7], the system named is Mus musculus. The series can be described thus: Decrease in HbA1c level in human ApoB100/CETP transgenic mouse at 6 mg/kg, po after 6 weeks relative to control. In kind it is functional. Set-up: scale not given: the % may be the effect or the level left.
The test system of series [8] is L6. Kind of series: Effect on fatty acid oxidation in rat L6 cells. The format is functional, cell-based. In short, it runs like this: as §2
Series [9] in a line: Half life in Sprague-Dawley rat at 2.13 mg/kg, po. The format is ADME, organism-based. More on the design: dose 2.13 mg/kg, route oral. The conditions noted are these: in vivo. In short, it runs like this:
as §1

In series [10] the test system is Mus musculus. The series can be described thus: Decrease in triglycerides level in human ApoB100/CETP transgenic mouse at 6 mg/kg, po after 6 weeks relative to control. In kind it is functional. Set-up: scale not given: the % may be the effect or the level left.
The nature of series [11]: Plasma Cmax in Sprague-Dawley rat at 2.13 mg/kg, po. In kind it is ADME, organism-based. More on the design: dose 2.13 mg/kg, route oral. In short, it runs like this:
as §3

Series [12] concerns the target T2, Peroxisome proliferator-activated receptor alpha (Homo sapiens) (UniProt Q07869).
T2 sequence (whole entry): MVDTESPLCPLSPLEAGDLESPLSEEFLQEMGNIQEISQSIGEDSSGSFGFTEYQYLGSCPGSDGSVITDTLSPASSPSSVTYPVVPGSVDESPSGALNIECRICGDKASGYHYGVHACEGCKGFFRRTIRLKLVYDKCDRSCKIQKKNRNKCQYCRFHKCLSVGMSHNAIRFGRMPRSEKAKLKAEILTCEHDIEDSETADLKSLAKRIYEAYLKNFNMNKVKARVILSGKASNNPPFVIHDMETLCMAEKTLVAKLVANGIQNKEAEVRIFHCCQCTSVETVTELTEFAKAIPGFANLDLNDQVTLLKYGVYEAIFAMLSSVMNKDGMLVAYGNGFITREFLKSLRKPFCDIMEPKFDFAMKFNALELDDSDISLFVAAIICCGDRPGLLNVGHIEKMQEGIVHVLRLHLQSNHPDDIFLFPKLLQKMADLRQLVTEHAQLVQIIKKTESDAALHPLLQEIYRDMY
Kind of series: Activity at human liver PPAR alpha expressed in HEK293 cells by GAL4 transactivation assay relative to NNC61-4655. The format is cell-based.

Series [13] has as its system Mus musculus. Kind of series: Decrease in LDL level in human ApoB100/CETP transgenic mouse at 6 mg/kg, po after 6 weeks relative to control. In kind it is functional. More on the design: scale not given: the % may be the effect or the level left.
In series [14] the test system is Mus musculus. The series can be described thus: Decrease in glucose level in human ApoB100/CETP transgenic mouse at 6 mg/kg, po after 6 weeks relative to control. In kind it is functional. More on the design: scale not given: the % may be the effect or the level left.
Series [15] concerns Mus musculus. The series can be described thus: Increase in HDL level in human ApoB100/CETP transgenic mouse at 6 mg/kg, po after 6 weeks relative to control. In kind it is functional.
For series [16], the system named is Mus musculus. The series can be described thus: Decrease in total cholesterol level in human ApoB100/CETP transgenic mouse at 6 mg/kg, po after 6 weeks relative to control. In kind it is functional. More on the design: scale not given: the % may be the effect or the level left.
Series [17] is described as follows: Volume of distribution in Sprague-Dawley rat at 1.09 mg/kg, iv. More on the design: dose 1.09 mg/kg, route intravenous. The conditions noted are these: in vivo, read-out: Vss. In kind it is ADME, organism-based. The method, boiled down:
as §3

The clearance is a measure of how efficiently the substance is removed, as volume per time. One may read the EC50 as the concentration giving half of the maximal effect. One may read the half-life as how long it takes for the measured level to halve. The Cmax is the maximum level reached in the sampled fluid or tissue.

In the case of `Cc1cc(SCc2sc(-c3ccc(C(F)(F)F)cc3)nc2C)ccc1OCC(=O)O` [GW501516], the Activity in series [1] was found to be 41%; in series [3], 269%; in series [4], 120%; in series [6], 49%; in [7], 13%; in [10], 14%. Further, the Activity in [13] is recorded as 19%; in series [14], 4%; in series [15], 4%; in [16], 15%. Moreover, the clearance in series [2] stood at 7 mL/min/kg. The bioavailability in series [5] came to 136%. This compound had an EC50 in series [8] of 6 nM. This compound yielded a half-life in series [9] of 10.2 h. This compound showed a Cmax in series [11] of 454 ng/mL. The compound also displayed an Efficacy in series [12] of 68%. Also, the Vd in series [17] is 1 L/kg.

The values are drawn from ChEMBL document CHEMBL1142981, “Identification and synthesis of a novel selective partial PPARdelta agonist with full efficacy on lipid metabolism in vitro and in vivo” (J Med Chem, 2007).
